Source: PubChem BioAssay (Sanford-Burnham Center for Chemical Genomics)
Apaf-1 inh – inhibitors of human Apaf-1 apoptosome, primary screen, biochemical, DEVD-Rh110 fluorescence, uHTS; reconstituted apoptosome caspase-3 activity; Apoptotic protease-activating factor 1 (Homo sapiens), O14727; inhibition, % at 20 µM; AID 489030, 2010; 0.71% of 330,000 active; active = inhibition of at least 40% at 20 µM
Target sequence (O14727 whole entry, looked up): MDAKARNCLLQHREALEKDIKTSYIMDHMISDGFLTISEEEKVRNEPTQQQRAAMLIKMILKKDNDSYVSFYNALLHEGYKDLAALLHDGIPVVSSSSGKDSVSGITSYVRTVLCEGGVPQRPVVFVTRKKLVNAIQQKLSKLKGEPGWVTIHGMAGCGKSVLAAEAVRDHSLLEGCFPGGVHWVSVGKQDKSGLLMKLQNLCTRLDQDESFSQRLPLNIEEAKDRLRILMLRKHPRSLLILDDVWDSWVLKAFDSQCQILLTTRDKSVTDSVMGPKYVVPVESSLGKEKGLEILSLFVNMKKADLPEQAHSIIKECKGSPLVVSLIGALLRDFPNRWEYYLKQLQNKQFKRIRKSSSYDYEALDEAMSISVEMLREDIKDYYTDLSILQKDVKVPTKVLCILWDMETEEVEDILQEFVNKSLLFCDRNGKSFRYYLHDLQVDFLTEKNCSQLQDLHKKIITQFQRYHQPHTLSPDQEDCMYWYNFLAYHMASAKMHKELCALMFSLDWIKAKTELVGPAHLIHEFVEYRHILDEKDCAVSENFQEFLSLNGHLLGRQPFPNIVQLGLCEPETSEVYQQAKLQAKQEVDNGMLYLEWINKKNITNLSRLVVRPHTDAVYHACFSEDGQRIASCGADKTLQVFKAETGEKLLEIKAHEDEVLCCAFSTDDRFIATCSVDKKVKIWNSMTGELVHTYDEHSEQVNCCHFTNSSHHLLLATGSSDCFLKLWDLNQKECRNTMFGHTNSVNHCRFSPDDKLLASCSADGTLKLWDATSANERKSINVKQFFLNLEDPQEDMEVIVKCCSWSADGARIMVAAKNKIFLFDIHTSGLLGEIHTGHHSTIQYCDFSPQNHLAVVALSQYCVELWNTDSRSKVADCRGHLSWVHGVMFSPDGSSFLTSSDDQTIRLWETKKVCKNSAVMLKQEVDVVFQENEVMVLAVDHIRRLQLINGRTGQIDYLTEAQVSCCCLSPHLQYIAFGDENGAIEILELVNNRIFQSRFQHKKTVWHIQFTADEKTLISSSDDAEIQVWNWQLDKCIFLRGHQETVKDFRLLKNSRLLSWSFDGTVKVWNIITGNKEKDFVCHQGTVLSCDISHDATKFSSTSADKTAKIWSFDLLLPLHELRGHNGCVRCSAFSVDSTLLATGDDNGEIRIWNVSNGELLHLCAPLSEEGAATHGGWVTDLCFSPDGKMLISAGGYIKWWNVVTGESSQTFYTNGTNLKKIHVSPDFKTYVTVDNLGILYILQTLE
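Material: reconstituted apoptosome with Apaf-1, cytochrome c, caspase-9, procaspase-3, dATP; medium: pH 7.5 Hepes buffer with CHAPS, BSA, DTT; also added: cytochrome c and DEVD-Rh110 substrate; timing: 30 min plus 50 min, RT; signal: Rh110 fluorescence intensity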
SENP8 block-1 – SENP8 protease inhibitors, primary screen, biochemical, luminescence; 1.2% of 330,000 active; inhibition, % at 10 µM; purified SENP8, Z-RLRGG-aminoluciferin cleavage; Sentrin-specific protease 8 (Homo sapiens), Q96LD8; in the data active = inhibition above about 50%
SENP8 block-2 – human SENP8 protease inhibitors, primary screen, biochemical, fluorescence, Nedd8 protein substrate, uHTS; Sentrin-specific protease 8 (Homo sapiens), Q96LD8; recombinant SENP8; inhibition, % at 20 µM; 0.64% of 360,000 active; AID 602440, 2012; in the data active = inhibition mostly above about 40%, no sharp cut-off; inactive = mostly below about 27%
SENP1 FRET inh – human SENP1 catalytic domain inhibitors, primary screen, biochemical, FRET, uHTS; Sentrin-specific protease 1 (Homo sapiens), Q9P0U3; inhibition, % at 10 µM; 0.21% of 360,000 active; recombinant SENP1 catalytic domain, CyPet-SUMO1-YPet FRET cleavage;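 active = inhibition at least 30% at 10 µM, raw YFP signal under a set limit, fluorescence ratio 0.5 to 1.5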
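Material: hSENP1 catalytic domain, recombinant; medium: Tris pH 8 with BME, BSA, NP40 and catalase; compound: single concentration of 10 µM compound, 0.5% DMSO final; technique: FRET read of cyan and yellow fluorescence; timing: 50 min enzyme reaction, room temperature, light-protected; reagent: SFCypet-SUMO1-SFYpet substrate at 25 nM; control set: no-enzyme low, enzyme-DMSO high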
SENP7 inh – SENP7 protease inhibitors, primary screen, biochemical, luminescence, uHTS | Sentrin-specific protease 7 (Homo sapiens), Q9BQF6 | recombinant SENP7, Z-RLRGG-aminoluciferin luminescence, 40 min | inhibition, % at 5 µM | 1.5% of 330,000 active;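 active = inhibition above about 50% at the single test dose, limit read from the data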
SENP6 inh – SENP6 protease inhibitors, primary screen, biochemical, luminescence, uHTS; Recombinant SENP6 catalytic domain, aminoluciferin luminescence; inhibition, % at 10 µM; 1.8% of 330,000 active; AID 2599, 2010;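 active = inhibition above about 50% at the single tested dose, limit read from the data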
SENP8 conf – SENP8 protease inhibitors, retest, confirmation, biochemical, luminescence, single concentration; shares compounds with SENP7 inh; 40% of 6,200 active; inhibition, % at 12.5 µM; Recombinant SENP8, Z-RLRGG-aminoluciferin luminescence, 60 min;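 active = mean inhibition across replicates above about 50%, limit read from the data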
SENP6 conf – SENP6 protease inhibitors, confirmation, biochemical, luminescence, single concentration. shares compounds with SENP7 inh. recombinant SENP6, Z-RLRGG-aminoluciferin luminescence. inhibition, % at 12.5 µM. 58% of 6,200 active
SENP7 confirm – SENP7 protease inhibitors, retest, confirmation, biochemical, luminescence, single concentration; shares compounds with SENP7 inh; recombinant SENP7, Z-RLRGG-aminoluciferin luminescence, 40 min; inhibition, % at 12.5 µM; 69% of 6,200 active
Casp3 SENP sel – caspase-3 protease inhibitors, confirmation, selectivity assay for SENP inhibitor project, biochemical, single concentration; shares compounds with SENP7 inh; purified caspase-3, Z-DEVD-aminoluciferin luminescence, 60 min; inhibition, % at 12.5 µM; 60% of 6,200 active; AID 488918, 2010;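 active = mean inhibition above about 50%, limit read from the data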
Luc interf – luminescence interference (SENP counter-screen). Pre-incubated SENP8/Z-RLRGG-aminoluciferin, luciferase luminescence interference. 39% of 6,200 active. shares compounds with SENP7 inh. inhibition, % at 12.5 µM. AID 488919;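 active = mean inhibition above about 50% when retested at one dose, limit read from the data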
Hits are given with their value; - = inactive; . = no result shown. Most compounds without a hit are left out; they make up all but 2.9% or so of the library.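 The calls were made as follows, unless noted: active = mean inhibition above about 50% in the one-dose retest (limit read from the data); inactive = the rest.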

SMILES | Apaf-1 inh | SENP8 block-1 | SENP8 block-2 | SENP1 FRET inh | SENP7 inh | SENP6 inh | SENP8 conf | SENP6 conf | SENP7 confirm | Casp3 SENP sel | Luc interf
O=C(Nc1ccc(N2CCCCCC2)cc1)c1ccc[nH]1 | - | 56.1 | - | - | - | 66.1 | - | - | - | - | -
Cc1ccc(S(=O)(=O)Nc2nc(-c3ccccc3)cs2)cc1 | - | - | - | - | - | - | . | . | . | . | .
CCc1nc2ccc(C(=O)NCCCN3CCCC3=O)cn2c1N(C)C(=O)COc1ccccc1 | . | . | - | - | . | . | . | . | . | . | .
O=C(C(=Cc1ccc(O)cc1)c1ccccc1)c1ccccc1 | . | . | - | - | . | . | . | . | . | . | .
CCCNC(=O)c1noc2c1CCc1ccccc1-2 | - | - | - | - | - | - | . | . | . | . | .
Oc1cccc2ccc(/C=C/c3c(F)cccc3Cl)nc12 | - | 85.3 | - | - | 94.1 | 95.3 | - | 60.4 | - | 63.5 | -
COc1ccc(NC(=O)c2cc3ccccc3o2)cc1OC | - | - | - | - | - | - | . | . | . | . | .
O=C(CCCN1C(=O)/C(=C/c2ccccc2Cl)SC1=S)N1CCOCC1 | - | 86.5 | - | - | 87.7 | 79.5 | - | 55.4 | 63.9 | 63.3 | -
O=C(NCCc1ccccc1)c1ccc2c(c1)OCCCO2 | - | 78.2 | - | - | 83.2 | 85.2 | 85.6 | 86.1 | 98.2 | 93.3 | 85.1
c1ccc(-c2noc(-c3ccc4ccccc4c3)n2)cc1 | - | 90.1 | - | - | 98.2 | 91.8 | - | - | - | - | -
COc1ccc(CN2C(=O)c3cccc4cccc(c34)C2c2nc3ccccc3[nH]2)cc1 (stereo unspecified) | . | . | - | - | . | . | . | . | . | . | .
O=C(c1cnn(-c2ccccc2)c1)c1ccc2ccccc2c1O | - | - | - | - | 85.6 | - | - | - | - | - | -
N=C1SCC(=O)N1c1nc(-c2ccccc2)cs1 | - | 89.3 | - | - | 86.6 | 96.1 | - | - | - | - | -
O=C(c1cnn(-c2cccc(F)c2)c1)c1ccccc1O | - | 57.8 | - | - | 67.9 | 71.1 | - | 72.1 | 83.6 | 55.5 | -
O=C(Nc1cccc(-c2nn[nH]n2)c1)c1ccc(Br)s1 | - | - | - | - | - | - | . | . | . | . | .
Cc1ccsc1C(=O)Nc1ccc(C(=O)O)cc1 | - | 79 | - | - | 86 | - | - | 78 | 95 | 96 | 81
Cc1nn(-c2ccccc2)c(Cl)c1/C=N/NC(=O)c1ccn[nH]1 | - | - | - | - | - | - | . | . | . | . | .
CC(C)NC(=O)C1C(c2ccccc2)=Nc2ccccc2N1C(=O)c1ccc(C(F)(F)F)cc1 (stereo unspecified) | . | . | - | - | . | . | . | . | . | . | .
COc1cc2c(cc1OC)[C@@H](NC(=O)C(C)C)[C@H](OCc1ccccc1)C2 | - | . | - | - | - | . | . | . | . | . | .
c1ccc(SCc2nc3ccccc3s2)nc1 | - | - | - | - | - | 60 | 64 | 61 | 86 | 66 | 57
CCc1nc2ccccc2n1Cc1ccc(OC)c(OC)c1 | - | - | - | - | - | - | . | . | . | . | .
Cc1cc(C(=O)Nc2ccccc2)oc1C | - | - | - | - | - | 64 | 58 | 55 | 87 | 83 | 61
COc1ccc(/C=C2\CCc3ccccc3C2=O)cc1O | - | 95 | - | - | 95 | 99 | 96 | 99 | 101 | 92 | 95
O=C1CCC(=O)N1c1ccc(-c2nc3ccccc3s2)cc1 | - | 70 | - | - | 94 | 89 | - | 62 | 83 | 72 | -
CCc1ccc(S(=O)(=O)NCc2ccc(C(=O)NCCN(Cc3ccccc3)C(C)C)cc2)cc1 | . | . | - | - | . | . | . | . | . | . | .
SMILES | Apaf-1 inh | SENP8 block-1 | SENP8 block-2 | SENP1 FRET inh | SENP7 inh | SENP6 inh | SENP8 conf | SENP6 conf | SENP7 confirm | Casp3 SENP sel | Luc interf
CC(C)C(=O)N1CCN(c2ccccc2NC(=S)NC(=O)Cc2ccccc2)CC1 | - | - | - | - | - | - | . | . | . | . | .
Cc1[nH]n(C(N)=S)c(=O)c1N=Nc1ccc2ccccc2c1 | . | . | - | - | . | . | . | . | . | . | .
COC(=O)[C@@]12C[C@@H](CC(=O)NCc3cccs3)C(=O)N(Cc3ccco3)C1=CCC(C)(C)C2 | . | . | - | - | . | . | . | . | . | . | .
O=C(Nc1ccc(C(=O)N2CCCC2)cc1)c1ccccc1F | - | 58 | - | - | 77 | 69 | 66 | 68 | 91 | 93 | 78
O=C(Cc1ccc2ccccc2c1)NC(Cc1ccccc1)C(=O)O (stereo unspecified) | - | . | - | - | - | . | . | . | . | . | .
Nc1[nH]n(-c2ccccc2)c(=O)c1N=Nc1ccccc1 | - | - | - | - | 67.0 | 72.1 | - | - | 83.1 | - | -
O=C(Nc1cccc(-c2nn[nH]n2)c1)c1ccc(Cl)s1 | - | - | - | - | - | 50.8 | - | - | 72.4 | - | 58.3
Cc1ccc(-c2cc(C(=O)Nc3cccnc3)[nH]n2)c(O)c1C | - | 93 | - | - | 95 | 98 | 96 | 97 | 101 | 90 | 96
Nc1ccc(-c2nc3ccccc3s2)cn1 | - | 66 | - | - | 69 | 79 | 75 | 73 | 91 | 78 | -
Cc1ccccc1N=Cc1cc2c(cc1[N+](=O)[O-])OCO2 | - | - | - | - | - | - | . | . | . | . | .
Nc1nc(-c2ccccc2)c(N=Nc2cccc3ccccc23)s1 | - | - | - | - | - | - | . | . | . | . | .
O=C(CSc1ccccn1)N1CCCC(Nc2ccccc2)C1 (stereo unspecified) | - | - | - | - | - | - | . | . | . | . | .
O=C(Nc1ccc2c(c1)OCO2)c1ccc(Cl)s1 | - | 61.7 | - | - | 73.5 | 76.5 | - | 62.9 | 88.1 | 66.3 | 63.6
CCOC(=O)C1=CCC(c2ccc(CC)cc2)N(S(=O)(=O)c2ccc(C)cc2)C1 (stereo unspecified) | . | . | - | - | . | . | . | . | . | . | .
N/C(=N\OC(=O)c1ccc(Cl)cc1[N+](=O)[O-])c1cccnc1 | - | - | - | - | - | - | . | . | . | . | .
